Assay results from ChEMBL document CHEMBL4819015, “Design, synthesis, and biological evaluation of hederagenin derivatives with improved aqueous solubility and tumor resistance reversal activity” (Eur J Med Chem, 2021).
Converted amounts (≈) assume the structure as drawn.

Columns and labels:
[1] = biological target: T1, ATP-dependent translocase ABCB1 (Homo sapiens, UniProt P08183); experiment: Reversal of P-glycoprotein mediated multidrug resistance in human KBV cells assessed as paclitaxel-mediated apoptosis by measuring accumulation of cells in Sub-G1 phase in at 5 uM measured by flowcytometry method (Rvb (paclitaxel)= 2.1%); format: cell-based
T1 sequence (P08183 whole entry): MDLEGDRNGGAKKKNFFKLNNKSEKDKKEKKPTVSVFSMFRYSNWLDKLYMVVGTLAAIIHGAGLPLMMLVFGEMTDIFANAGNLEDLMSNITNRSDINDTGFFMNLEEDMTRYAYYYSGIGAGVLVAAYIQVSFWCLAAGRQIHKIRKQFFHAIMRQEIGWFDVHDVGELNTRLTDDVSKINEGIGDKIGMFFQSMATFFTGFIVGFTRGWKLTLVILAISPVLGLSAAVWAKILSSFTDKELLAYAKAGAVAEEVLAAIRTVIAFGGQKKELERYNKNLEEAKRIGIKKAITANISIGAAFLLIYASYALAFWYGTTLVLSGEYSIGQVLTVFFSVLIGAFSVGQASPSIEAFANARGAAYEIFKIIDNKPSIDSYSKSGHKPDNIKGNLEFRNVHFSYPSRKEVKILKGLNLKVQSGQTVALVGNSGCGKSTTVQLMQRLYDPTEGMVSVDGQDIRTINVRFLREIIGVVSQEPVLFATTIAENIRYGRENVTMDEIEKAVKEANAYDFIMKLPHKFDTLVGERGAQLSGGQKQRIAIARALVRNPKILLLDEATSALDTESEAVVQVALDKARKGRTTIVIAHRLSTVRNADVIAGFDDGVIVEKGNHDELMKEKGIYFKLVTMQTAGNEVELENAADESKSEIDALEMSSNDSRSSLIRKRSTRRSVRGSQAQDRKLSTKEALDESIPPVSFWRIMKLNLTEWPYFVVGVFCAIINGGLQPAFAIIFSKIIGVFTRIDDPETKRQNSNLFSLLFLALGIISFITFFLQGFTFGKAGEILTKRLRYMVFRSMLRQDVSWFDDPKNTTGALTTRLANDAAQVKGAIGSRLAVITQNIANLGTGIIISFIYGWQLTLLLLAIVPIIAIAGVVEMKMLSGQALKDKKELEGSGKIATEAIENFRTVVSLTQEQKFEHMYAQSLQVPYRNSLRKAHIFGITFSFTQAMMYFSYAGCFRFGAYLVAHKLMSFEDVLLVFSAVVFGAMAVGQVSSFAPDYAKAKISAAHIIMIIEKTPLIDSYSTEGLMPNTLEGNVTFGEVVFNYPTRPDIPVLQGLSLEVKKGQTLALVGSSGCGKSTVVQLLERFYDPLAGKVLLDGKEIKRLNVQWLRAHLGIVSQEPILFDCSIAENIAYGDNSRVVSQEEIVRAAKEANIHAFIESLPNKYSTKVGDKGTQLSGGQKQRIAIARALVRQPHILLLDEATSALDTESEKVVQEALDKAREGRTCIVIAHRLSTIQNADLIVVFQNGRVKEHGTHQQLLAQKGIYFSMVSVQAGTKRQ

[2] = Aqueous solubility of compound in deionized water at 37 degC measured by UV-vis spectrophotometry
[3] = biological target: T1, ATP-dependent translocase ABCB1; experiment: Reversal of P-glycoprotein mediated multidrug resistance in human KBV cells assessed as potentiation of paclitaxel-induced cytotoxicity by measuring cell survival rate at 10 uM measured after 72 hrs by MTT assay; format: cell-based
In short: (§1)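 KBV or MCF-7T cells were grown in DMEM with 10% heat-inactivated FCS, penicillin/streptomycin, 37 °C and 5% CO2, with periodic 10 nM paclitaxel to keep resistance; cells were used in exponential phase. Cells were exposed to test articles for 72 h, given MTT for about 2 h, the medium was removed and DMSO added. A570 gave the survival rate.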

[4] = Induction of apoptosis in human KBV cells assessed as accumulation of cells in Sub-G1 phase at 10 uM measured by flowcytometry method (reference value: 1.9%); format: functional
[5] = biological target: T1, ATP-dependent translocase ABCB1; experiment: Reversal of P-glycoprotein mediated multidrug resistance in human KBV cells assessed as paclitaxel-mediated apoptosis by measuring accumulation of cells in Sub-G1 phase in at 10 uM measured by flowcytometry method (Rvb (paclitaxel)= 2.1%); format: cell-based
[6] = Antitumour activity against human KBV cells xenografted in nude mouse assessed as paclitaxel-mediated tumour growth inhibition at 10 mg/kg; format: functional; conditions: read-out: TGI
[7] = Antiproliferative activity against human KBV cells in presence of 100 nM Paclitaxel; format: functional, cell-based; in short: as §1
[8] = Cytotoxicity against human KBV cells assessed as cell survival at 10 uM measured after 72 hrs by MTT assay; format: functional; conditions: read-out: Activity; in short: as §1
[9] = biological target: T1, ATP-dependent translocase ABCB1; experiment: Inhibition of P-glycoprotein mediated Flutax1 efflux in human KBV cells assessed as Flutax1 accumulation at 5 uM […] by flowcytometry; format: cell-based
[10] = biological target: T1, ATP-dependent translocase ABCB1; experiment: Inhibition of P-glycoprotein mediated Rhodamine-123 efflux in human KBV cells assessed as Rhodamine-123 accumulation measured after 2 hrs by flowcytometry; format: cell-based; conditions: dose 5-10 µM
In short: (§2)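 KBV or MCF-7T cells were pretreated with or without compound for 2 h, then loaded with rhodamine 123 for 30 min. Cells were harvested and washed three times in PBS. Flow cytometry of 10,000 cells gave mean fluorescence intensity; mean ± SD, n = 3.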

[11] = Stability of compound in presence of Porcine liver esterase assessed as residual activity at pH 7.4 measured after 4 hrs; format: ADME; conditions: pig, read-out: Stabilty
In short: (§3)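 Compound in PBS pH 7.4 with porcine liver esterase, shaken at 37 °C. Aliquots were taken at set times, diluted 10-fold and centrifuged at 14,000 rpm for 5 min. Supernatants were run on C18 HPLC with isocratic 95% methanol/water (0.1% TFA) at 1 mL/min, UV 306 nm. Percent remaining is relative to the 0 h sample.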

[12] = biological target: T1, ATP-dependent translocase ABCB1; experiment: Inhibition of P-glycoprotein mediated Rhodamine-123 efflux in human MCF-7T cells assessed as Rhodamine-123 accumulation measured after 2 hrs by flowcytometry; format: cell-based; conditions: dose 5-10 µM; in short: as §2
[13] = Stability of compound in presence of Porcine liver esterase assessed as residual activity at pH 7.4 measured after 24 hrs; format: ADME; conditions: pig, read-out: Stabilty; in short: as §3
[14] = Stability of compound in presence of Porcine liver esterase assessed as residual activity at pH 7.4 measured after 12 hrs; format: ADME; conditions: pig, read-out: Stabilty; in short: as §3
[15] = biological target: T1, ATP-dependent translocase ABCB1; experiment: Inhibition of P-glycoprotein mediated Flutax1 efflux in human KBV cells assessed as Flutax1 accumulation at 10 uM measured after 2 hrs by flowcytometry; format: cell-based; conditions: mcf-t, in the assay text read “human MCF-7T cells” for “human KBV cells”
[16] = Cytotoxicity against human KBV cells assessed as cell survival measured after 72 hrs by MTT assay; format: functional, cell-based; in short: as §1
[17] = Cytotoxicity against human MCF-T cells assessed as cell survival measured after 72 hrs by MTT assay; format: functional, cell-based; in short: as §1

Row | Structure (SMILES) | cell survival rate [3] | viability at 10 µM [8] | also measured
1 | CC1(C)CC[C@]2(C(=O)OCc3ccccc3)CC[C@]3(C)C(=CC[C@@H]4[C@@]5(C)Cc6nccnc6[C@@](C)(CO)[C@@H]5CC[C@]43C)[C@@H]2C1 | 18.17% | – | Activity [1]: 15.6%; solubility ([2]; pH 7.4, read-out: solubility): 1.2 µg/mL (≈ 2.01 µM); Activity [4]: 2.3%; Activity [5]: 25.4%; inhibition in vivo at 10 mg/kg [6]: 41.9%; IC50 [7]: 2.39 nM
2 | CN(C)CCCOC(=O)[C@]12CCC(C)(C)C[C@H]1C1=CC[C@@H]3[C@@]4(C)Cc5nccnc5[C@@](C)(CO)[C@@H]4CC[C@@]3(C)[C@]1(C)CC2 | 12.65% | 67.5% | –
3 | CCN1CCN(C(=O)[C@]23CCC(C)(C)C[C@H]2C2=CC[C@@H]4[C@@]5(C)Cc6nccnc6[C@@](C)(CO)[C@@H]5CC[C@@]4(C)[C@]2(C)CC3)CC1 | 16.67% | 120% | –
4 | CC1(C)CC[C@]2(C(=O)OCC(=O)OCCOCCOCCOCCO)CC[C@]3(C)C(=CC[C@@H]4[C@@]5(C)Cc6nccnc6[C@@](C)(CO)[C@@H]5CC[C@]43C)[C@@H]2C1 | 25.88% | 75.4% | –
5 | CC1(C)CC[C@]2(C(=O)N3CCOCC3)CC[C@]3(C)C(=CC[C@@H]4[C@@]5(C)Cc6nccnc6[C@@](C)(CO)[C@@H]5CC[C@]43C)[C@@H]2C1 | 16.37% | 110% | –
6 | CC1(C)CC[C@]2(C(=O)OCC(=O)OCCOCCOCCOCCOCCOCCOCCOCCOCCO)CC[C@]3(C)C(=CC[C@@H]4[C@@]5(C)Cc6nccnc6[C@@](C)(CO)[C@@H]5CC[C@]43C)[C@@H]2C1 | 25.16% | 76% | –
7 | CC1(C)CC[C@]2(C(=O)OCc3ccccc3)CC[C@]3(C)C(=CC[C@@H]4[C@@]5(C)Cc6nccnc6[C@@](C)(COC(=O)CCC(=O)OCCOCCO)[C@@H]5CC[C@]43C)[C@@H]2C1 | 79.47% | 72.7% | solubility ([2]; pH 7.4): Soluble
8 | CC1(C)CC[C@]2(C(=O)O)CC[C@]3(C)C(=CC[C@@H]4[C@@]5(C)Cc6cn[nH]c6[C@@](C)(CO)[C@@H]5CC[C@]43C)[C@@H]2C1 | 99.31% | 109% | –
9 | CC1(C)CC[C@]2(C(=O)OCC(=O)OCCOCCO)CC[C@]3(C)C(=CC[C@@H]4[C@@]5(C)Cc6nccnc6[C@@](C)(CO)[C@@H]5CC[C@]43C)[C@@H]2C1 | 26.15% | 81.7% | –
10 | CC1(C)CC[C@]2(C(=O)OCc3ccccc3)CC[C@]3(C)C(=CC[C@@H]4[C@@]5(C)Cc6cn[nH]c6[C@@](C)(CO)[C@@H]5CC[C@]43C)[C@@H]2C1 | 21.95% | 83.1% | –
11 | CC1(C)CC[C@]2(C(=O)N3CCCCC3)CC[C@]3(C)C(=CC[C@@H]4[C@@]5(C)Cc6nccnc6[C@@](C)(CO)[C@@H]5CC[C@]43C)[C@@H]2C1 | 25.27% | 59.4% | –
12 | CN1CCN(C(=O)[C@]23CCC(C)(C)C[C@H]2C2=CC[C@@H]4[C@@]5(C)Cc6nccnc6[C@@](C)(CO)[C@@H]5CC[C@@]4(C)[C@]2(C)CC3)CC1 | 23.51% | 124% | –
13 | CC1(C)CC[C@]2(C(=O)OCc3ccccc3)CC[C@]3(C)C(C(=O)C[C@@H]4[C@@]5(C)Cc6nccnc6[C@@](C)(CO)[C@@H]5CC[C@]43C)[C@@H]2C1 (some centres undefined) | 20.77% | 129% | –
14 | CC1(C)CC[C@]2(C(=O)OCc3ccccc3)CC[C@]3(C)C(=CC[C@@H]4[C@@]5(C)Cc6nccnc6[C@@](C)(COC(=O)CCC(=O)OCCOCCOCCOCCOCCOCCOCCOCCOCCOCCOCCOCCOCCO)[C@@H]5CC[C@]43C)[C@@H]2C1.CO | 15.93% | 69.7% | solubility ([2]; pH 7.4, read-out: solubility): 789 µg/mL
15 | CC1(C)CC[C@]2(C(=O)OCC(=O)OCCOCCOCCO)CC[C@]3(C)C(=CC[C@@H]4[C@@]5(C)Cc6nccnc6[C@@](C)(CO)[C@@H]5CC[C@]43C)[C@@H]2C1 | 28.76% | 80.5% | –
16 | Cc1nc2c(s1)C[C@@]1(C)[C@@H](CC[C@]3(C)[C@@H]1CC=C1[C@@H]4CC(C)(C)CC[C@]4(C(=O)O)CC[C@]13C)[C@]2(C)CO | 61.78% | 96% | –
17 | CC1(C)CC[C@]2(C(=O)OCc3ccccc3)CC[C@]3(C)C(=CC[C@@H]4[C@@]5(C)Cc6nccnc6[C@@](C)(COC(=O)CCC(=O)OCCOCCOCCOCCO)[C@@H]5CC[C@]43C)[C@@H]2C1 | 11.97% | 90.3% | Activity [9]: Active; Activity [10]: Dose-Dependent Effect; Activity [1]: 20.7%; remaining at 4 h [11]: 98.3%; solubility ([2]; pH 7.4, read-out: solubility): 21.6 µg/mL (≈ 24.7 µM); Activity [12]: Dose-Dependent Effect; remaining at 24 h [13]: 78.9%; Activity [4]: 2.4%; remaining at 12 h [14]: 81.8%; Activity [5]: 48.9%; Activity [15]: Active
18 | Cc1nc2c(s1)C[C@@]1(C)[C@@H](CC[C@]3(C)[C@@H]1CC=C1[C@@H]4CC(C)(C)CC[C@]4(C(=O)OCc4ccccc4)CC[C@]13C)[C@]2(C)CO | 27.85% | 98.6% | –
19 | CC1(C)CC[C@]2(C(=O)OCC(=O)OCCOCCOCCOCCOCCOCCOCCOCCOCCOCCOCCOCCOCCO)CC[C@]3(C)C(=CC[C@@H]4[C@@]5(C)Cc6nccnc6[C@@](C)(CO)[C@@H]5CC[C@]43C)[C@@H]2C1 | 39.13% | 73.3% | –
20 | CC1(C)CC[C@]2(C(=O)OCc3ccccc3)CC[C@]3(C)C(=CC[C@@H]4[C@@]5(C)Cc6nccnc6[C@@](C)(COC(=O)CCC(=O)OCCOCCOCCOCCOCCOCCOCCOCCOCCO)[C@@H]5CC[C@]43C)[C@@H]2C1 | 15.38% | 70.6% | solubility ([2]; pH 7.4, read-out: solubility): 546 µg/mL (≈ 500 µM)
21 | CC1(C)CC[C@]2(C(=O)OCc3ccccc3)CC[C@]3(C)C(=CC[C@@H]4[C@@]5(C)Cc6nccnc6[C@@](C)(COC(=O)CCC(=O)OCCOCCOCCO)[C@@H]5CC[C@]43C)[C@@H]2C1 | 43.54% | 82.5% | solubility ([2]; pH 7.4): Soluble
22 | COc1ccc(CCN(C)CCCC(C#N)(c2ccc(OC)c(OC)c2)C(C)C)cc1OC (centres undefined) | – | – | Activity [1]: 40.6%; Activity [4]: 2.4%
23 | CC1(C)CC[C@]2(C(=O)O)CC[C@]3(C)C(=CC[C@@H]4[C@@]5(C)CC[C@H](O)[C@@](C)(CO)[C@@H]5CC[C@]43C)[C@@H]2C1 [HEDERAGENIN] | 107.17% | – | –
24 | CC(=O)O[C@H]1C(=O)[C@@]2(C)[C@H]([C@H](OC(=O)c3ccccc3)[C@]3(O)C[C@H](OC(=O)[C@H](O)[C@@H](NC(=O)c4ccccc4)c4ccccc4)C(C)=C1C3(C)C)[C@]1(OC(C)=O)CO[C@@H]1C[C@@H]2O [PACLITAXEL] | 103.48% | – | Activity [4]: 2.1%; IC50 [16]: 778 nM
25 | CC[C@]1(O)C[C@H]2CN(CCc3c([nH]c4ccccc34)[C@@](C(=O)OC)(c3cc4c(cc3OC)N(C=O)[C@H]3[C@@](O)(C(=O)OC)[C@H](OC(C)=O)[C@]5(CC)C=CCN6CC[C@]43[C@@H]65)C2)C1 [VINCRISTINE] | – | – | IC50 [17]: 9.45 nM
